In ChEMBL document CHEMBL3992493, “New approach of delivering cytotoxic drugs towards CAIX expressing cells: A concept of dual-target drugs” (Eur J Med Chem, 2017):
Blank lines part the entries; values can stand above or below the compound they belong to. Active and inactive are the calls of the source. The calls are words filed in the database; no cut-off is given here.

Assays:
[1] = target: Carbonic anhydrase 1 (Homo sapiens, UniProt P00915); experiment: Binding affinity to recombinant human carbonic anhydrase 1 after 15 mins by stopped-flow CO2 hydration assay
Carbonic anhydrase 1, sequence (P00915 whole entry): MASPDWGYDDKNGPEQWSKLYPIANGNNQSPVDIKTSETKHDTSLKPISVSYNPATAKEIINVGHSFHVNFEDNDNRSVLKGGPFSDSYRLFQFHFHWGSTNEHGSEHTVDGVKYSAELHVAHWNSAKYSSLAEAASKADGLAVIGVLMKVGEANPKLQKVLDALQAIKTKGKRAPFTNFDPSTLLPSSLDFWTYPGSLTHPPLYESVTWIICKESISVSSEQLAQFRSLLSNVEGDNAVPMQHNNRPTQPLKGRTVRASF

[2] = target: Carbonic anhydrase 2 (Homo sapiens, UniProt P00918); experiment: Binding affinity to recombinant human carbonic anhydrase 2 after 15 mins by stopped-flow CO2 hydration assay
[3] = target: Carbonic anhydrase 9 (Homo sapiens, UniProt Q16790); experiment: Binding affinity to recombinant human carbonic anhydrase 9 after 15 mins by stopped-flow CO2 hydration assay
[4] = target: Carbonic anhydrase 12 (Homo sapiens, UniProt O43570); experiment: Binding affinity to recombinant human carbonic anhydrase 12 after 15 mins by stopped-flow CO2 hydration assay
Carbonic anhydrase 12, sequence (O43570 whole entry): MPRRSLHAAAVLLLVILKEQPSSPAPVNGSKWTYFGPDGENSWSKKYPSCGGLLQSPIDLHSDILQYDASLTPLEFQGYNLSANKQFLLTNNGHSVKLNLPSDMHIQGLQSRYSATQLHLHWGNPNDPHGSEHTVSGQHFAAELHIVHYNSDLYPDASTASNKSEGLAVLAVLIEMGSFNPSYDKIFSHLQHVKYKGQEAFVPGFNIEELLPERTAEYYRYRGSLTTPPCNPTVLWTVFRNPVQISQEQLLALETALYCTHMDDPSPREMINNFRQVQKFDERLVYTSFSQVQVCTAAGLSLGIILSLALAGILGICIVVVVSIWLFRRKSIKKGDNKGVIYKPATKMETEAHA

[5] = test system: HCT-116; experiment: Effect on mitochondrial respiration in carbonic anhydrase 9 knockdown human HCT116 cells assessed as reduction in oxygen consumption rate at 0.5 mM after 24 hrs under hypoxic condition […]; assay type: ADME, cell-based; conditions: hct-116, 24 h, 500 µM
Method in brief: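 HCT116 cells with constitutive CAIX knockdown or scrambled control were seeded at 1.5×10^4 cells/well and kept 18 h at 0.2% O2. Medium was then switched to DMEM with 25 mM glucose, 4 mM glutamine and 1 mM pyruvate, 60 min before assay, in a CO2-free incubator at 37 °C. Seahorse XF96 oxygen consumption rate was read at baseline and after injection of drug or PBS vehicle. Values were normalized to BCA protein.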

[6] = test system: MDCK; experiment: Cytotoxicity against carbonic anhydrase 9 knockdown MDCK cells assessed as reduction in cell viability at 500 nM pretreated for 1 hr followed by 2 Gy irradiation under normoxic condition by Alamar blue assay; assay type: cell-based, Canis lupus familiaris; conditions: dog, 0.5 µM
Method in brief: (§1)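 ATR inhibitor plus radiation: MDCK CAIX+/CAIX− cells were preconditioned 24 h under normoxia (21% O2) or anoxia (≤0.02% O2). Compound in 0.5% DMSO was added 1 h before X-irradiation, 2 Gy normoxic or 4 Gy anoxic. Total compound exposure was 72 h, then washout and 72 h normoxic regrowth. Readout was 2 h alamarBlue conversion, as relative viability.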

[7] = test system: MDCK; experiment: Cytotoxicity against MDCK cells expressing carbonic anhydrase 9 assessed as reduction in cell viability at 500 nM pretreated for 1 hr followed by 2 Gy irradiation under normoxic condition by Alamar blue assay; assay type: functional, cell-based; conditions: Canis lupus familiaris
Method in brief: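 MDCK CAIX+ cells (human CAIX transfected) under normoxia (21% O2, 5% CO2). ATR inhibitors in 0.5% DMSO added 1 h before X-irradiation with 2 Gy. Exposure 72 h total, medium replaced, then 72 h further growth. Viability by 2 h alamarBlue conversion in normoxia.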

[8] = test system: MDCK; experiment: Cytotoxicity against carbonic anhydrase 9 knockdown MDCK cells assessed as reduction in cell viability at 500 nM pretreated for 1 hr followed by 4 Gy irradiation under anoxic condition by Alamar blue assay; assay type: cell-based, Canis lupus familiaris; conditions: dog, 0.5 µM
Method in brief: (§2)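 MDCK cells with or without CAIX, pre-exposed 24 h to anoxia (≤0.02% O2, 5% CO2, balance N2) in pre-equilibrated DMEM. ATR inhibitors in 0.5% DMSO added 1 h before 4 Gy X-irradiation. Exposure 72 h total, medium replaced, then 72 h normoxic regrowth. Viability by 2 h alamarBlue in normoxia.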

[9] = test system: MDCK; experiment: Cytotoxicity against MDCK cells expressing carbonic anhydrase 9 assessed as reduction in cell viability at 500 nM pretreated for 1 hr followed by 4 Gy irradiation under anoxic condition by Alamar blue assay; assay type: functional, cell-based; conditions: Canis lupus familiaris; method in brief: as §2
[10] = test system: MDCK; experiment: Cytotoxicity against carbonic anhydrase 9 knockdown MDCK cells assessed as reduction in cell viability at 500 nM pretreated for 72 hrs followed by 72 hrs incubation under normoxic condition by Alamar blue assay; assay type: cell-based, Canis lupus familiaris; conditions: dog, 0.5 µM
Method in brief: (§3)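 MDCK cells transfected with human CAIX or scrambled vector, normoxia (21% O2, 5% CO2). ATR inhibitors in 0.5% DMSO for 72 h, medium replaced, cells grown a further 72 h. Viability from 2 h alamarBlue conversion in normoxia.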

[11] = test system: MDCK; experiment: Cytotoxicity against MDCK cells expressing carbonic anhydrase 9 assessed as reduction in cell viability at 500 nM pretreated for 72 hrs followed by 72 hrs incubation under normoxic condition by Alamar blue assay; assay type: functional, cell-based; conditions: Canis lupus familiaris; method in brief: as §3
[12] = test system: MDCK; experiment: Cytotoxicity against carbonic anhydrase 9 knockdown MDCK cells assessed as reduction in cell viability at 500 nM after 72 hrs under anoxic condition by Alamar blue assay; assay type: cell-based, Canis lupus familiaris; conditions: dog, 0.5 µM
Method in brief: (§4)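 MDCK CAIX+ or CAIX− cells, 24 h anoxic preincubation (≤0.02% O2, 5% CO2) in pre-equilibrated DMEM. ATR inhibitors (0.5% DMSO) applied for 72 h without irradiation, then washed off, and 72 h normoxic regrowth. Readout by 2 h alamarBlue conversion under normoxia.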

[13] = test system: MDCK; experiment: Cytotoxicity against MDCK cells expressing carbonic anhydrase 9 assessed as reduction in cell viability at 500 nM after 72 hrs under anoxic condition by Alamar blue assay; assay type: functional, cell-based; conditions: Canis lupus familiaris; method in brief: as §4
[14] = test system: MDCK; experiment: Cytotoxicity against carbonic anhydrase 9 knockdown MDCK cells assessed as reduction in cell viability after 72 hrs under normoxic condition by Alamar blue assay; assay type: cell-based; conditions: Canis lupus familiaris
[15] = test system: MDCK; experiment: Cytotoxicity against MDCK cells expressing carbonic anhydrase 9 assessed as reduction in cell viability after 72 hrs under normoxic condition by Alamar blue assay; assay type: functional, cell-based; conditions: Canis lupus familiaris
[16] = test system: MDCK; experiment: Cytotoxicity against carbonic anhydrase 9 knockdown MDCK cells assessed as reduction in cell viability after 72 hrs under hypoxic condition by Alamar blue assay; assay type: cell-based; conditions: Canis lupus familiaris
[17] = test system: MDCK; experiment: Cytotoxicity against MDCK cells expressing carbonic anhydrase 9 assessed as reduction in cell viability after 72 hrs under hypoxic condition by Alamar blue assay; assay type: functional, cell-based; conditions: Canis lupus familiaris
[18] = test system: MDCK; experiment: Cytotoxicity against carbonic anhydrase 9 knockdown MDCK cells assessed as reduction in cell viability incubated for 24 hrs measured after 7 days under normoxic condition by methylene blue staining based clonogenic survival assay; set-up: species or system Canis lupus familiaris; conditions: dog
Method in brief: (§5)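 Clonogenic assay: confluent, high-density MDCK CAIX+/CAIX− cells were exposed to drug for 24 h at 0.2% or 21% O2. Cells were then trypsinized and reseeded in triplicate at known numbers. Colonies grew 7 days and were fixed/stained with 0.4% methylene blue in 70% ethanol. Surviving fraction was normalized to 0.5% DMSO vehicle; three independent biological repeats.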

[19] = test system: MDCK; experiment: Cytotoxicity against MDCK cells expressing carbonic anhydrase 9 assessed as reduction in cell viability incubated for 24 hrs measured after 7 days under normoxic condition by methylene blue staining based clonogenic survival assay; assay type: functional; conditions: Canis lupus familiaris; method in brief: as §5
[20] = test system: MDCK; experiment: Cytotoxicity against carbonic anhydrase 9 knockdown MDCK cells assessed as reduction in cell viability incubated for 24 hrs measured after 7 days under hypoxic condition by methylene blue staining based clonogenic survival assay; set-up: species or system Canis lupus familiaris; conditions: dog; method in brief: as §5
[21] = test system: MDCK; experiment: Cytotoxicity against MDCK cells expressing carbonic anhydrase 9 assessed as reduction in cell viability incubated for 24 hrs measured after 7 days under hypoxic condition by methylene blue staining based clonogenic survival assay; assay type: functional; conditions: Canis lupus familiaris; method in brief: as §5
[22] = test system: MDCK; experiment: Cytotoxicity against carbonic anhydrase 9 knockdown MDCK cells assessed as reduction in cell viability at 50 nM pretreated for 1 hr followed by 2 Gy irradiation under normoxic condition by Alamar blue assay; assay type: cell-based, Canis lupus familiaris; conditions: dog, 0.05 µM; method in brief: as §1
[23] = test system: MDCK; experiment: Cytotoxicity against MDCK cells expressing carbonic anhydrase 9 assessed as reduction in cell viability at 50 nM pretreated for 1 hr followed by 2 Gy irradiation under normoxic condition by Alamar blue assay; assay type: functional, cell-based; conditions: Canis lupus familiaris; method in brief: as §1
[24] = test system: MDCK; experiment: Cytotoxicity against carbonic anhydrase 9 knockdown MDCK cells assessed as reduction in cell viability at 50 nM pretreated for 1 hr followed by 4 Gy irradiation under anoxic condition by Alamar blue assay; assay type: cell-based, Canis lupus familiaris; conditions: dog, 0.05 µM; method in brief: as §1
[25] = test system: MDCK; experiment: Cytotoxicity against MDCK cells expressing carbonic anhydrase 9 assessed as reduction in cell viability at 50 nM pretreated for 1 hr followed by 4 Gy irradiation under anoxic condition by Alamar blue assay; assay type: functional, cell-based; conditions: Canis lupus familiaris; method in brief: as §1
[26] = test system: MDCK; experiment: Cytotoxicity against carbonic anhydrase 9 knockdown MDCK cells assessed as reduction in cell viability at 50 nM pretreated for 72 hrs followed by 72 hrs incubation under normoxic condition by Alamar blue assay; assay type: cell-based, Canis lupus familiaris; conditions: dog, 0.05 µM
Method in brief: (§6)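 ATR inhibitor without irradiation: MDCK CAIX+ or scrambled-control CAIX− cells were preconditioned 24 h at ≤0.02% O2 (anoxia) or 21% O2. Compound was added in 0.5% DMSO for 72 h, then washed off. Cells regrew 72 h under normoxia, followed by 2 h alamarBlue conversion. Viability is relative to control.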

[27] = test system: MDCK; experiment: Cytotoxicity against MDCK cells expressing carbonic anhydrase 9 assessed as reduction in cell viability at 50 nM pretreated for 72 hrs followed by 72 hrs incubation under normoxic condition by Alamar blue assay; assay type: functional, cell-based; conditions: Canis lupus familiaris; method in brief: as §6
[28] = test system: MDCK; experiment: Cytotoxicity against carbonic anhydrase 9 knockdown MDCK cells assessed as reduction in cell viability at 50 nM after 72 hrs under anoxic condition by Alamar blue assay; assay type: cell-based, Canis lupus familiaris; conditions: dog, 0.05 µM; method in brief: as §6
[29] = test system: MDCK; experiment: Cytotoxicity against MDCK cells expressing carbonic anhydrase 9 assessed as reduction in cell viability at 50 nM after 72 hrs under anoxic condition by Alamar blue assay; assay type: functional, cell-based; conditions: Canis lupus familiaris; method in brief: as §6
[30] = test system: HCT-116; experiment: Effect on mitochondrial respiration in human HCT116 cells expressing carbonic anhydrase 9 assessed as reduction in oxygen consumption rate at 2 mM […]; assay type: functional, cell-based
[31] = test system: HCT-116; experiment: Effect on mitochondrial respiration in carbonic anhydrase 9 knockdown human HCT116 cells assessed as reduction in oxygen consumption rate at 2 mM […]; assay type: cell-based; conditions: hct-116, 2000 µM
[32] = Cytotoxicity against carbonic anhydrase 9 knockdown MDCK cells assessed as surviving fraction incubated for 24 hrs measured after 7 days under normoxic condition by methylene blue staining based clonogenic survival assay; assay type: cell-based, Canis lupus familiaris; conditions: dog, read-out: Survival
Method in brief: (§7)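 Confluent, high-density MDCK CAIX+/CAIX− cells, to allow CAIX-dependent medium acidification. Drug or vehicle (0.5% DMSO) for 24 h under normoxia (21% O2) or hypoxia (0.2% O2). Cells then trypsinised and reseeded in triplicate at known numbers, grown 7 days. Colonies fixed and stained with 0.4% methylene blue in 70% ethanol. Surviving fraction normalised to vehicle. Three independent biological repeats.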

[33] = test system: MDCK; experiment: Cytotoxicity against MDCK cells expressing carbonic anhydrase 9 assessed as surviving fraction incubated for 24 hrs measured after 7 days under hypoxic condition by methylene blue staining based clonogenic survival assay; assay type: functional, Canis lupus familiaris; method in brief: as §7

Structure (SMILES): Cn1nnc2c(C(N)=O)ncn2c1=O [TEMOZOLOMIDE]
Ki [1]: > 50 µM
Ki [2]: > 50 µM
Ki [3]: > 50 µM
Ki [4]: > 50 µM
IC50 [14]: 775 µM
IC50 [15]: > 1000 µM
IC50 [16]: 1000 µM
IC50 [17]: > 1000 µM
Activity [18]: Toxic
Activity [19]: Active
Activity [20]: Toxic
Activity [21]: Active

Structure (SMILES): CNCc1ccc(-c2cc(-c3nc(-c4ccc(S(=O)(=O)C(C)C)cc4)cnc3N)on2)cc1 [BERZOSERTIB]
Ki [1]: > 50 µM
Ki [2]: > 50 µM
Ki [3]: > 50 µM
Ki [4]: > 50 µM
Activity [22]: Non-Toxic
Activity [23]: Active
Activity [24]: Non-Toxic
Activity [25]: Active
Activity [26]: Toxic
Activity [27]: Active
Activity [28]: Toxic
Activity [29]: Active

Structure (SMILES): Cn1nnc2c(C(=O)NOS(N)(=O)=O)ncn2c1=O
Ki [1]: > 50 µM
Ki [2]: > 50 µM
Ki [3]: > 50 µM
Ki [4]: > 50 µM
IC50 [14]: 719 µM
IC50 [15]: > 1000 µM
IC50 [16]: 1000 µM
IC50 [17]: > 1000 µM
viability at 24 h [32]: 46.1%
Survival [33]: 26.1%

Further lines, with some results ahead:

Ki [1]: > 50 µM
Ki [2]: > 50 µM
Ki [3]: > 50 µM
Ki [4]: > 50 µM
Structure (SMILES): [H]/N=C(/N)N/C(=N/[H])NCCc1ccccc1 [PHENFORMIN]
Activity [5]: Toxic

Ki [1]: > 50 µM
Ki [2]: > 50 µM
Ki [3]: > 50 µM
Ki [4]: > 50 µM
Structure (SMILES): CS(=O)(=O)c1ccc(-c2cnc(NS(N)(=O)=O)c(C(=O)Nc3ccccc3)n2)cc1
Activity [6]: Non-Toxic
Activity [7]: Active
Activity [8]: Non-Toxic
Activity [9]: Active
Activity [10]: Toxic
Activity [11]: Active
Activity [12]: Toxic
Activity [13]: Active

Ki [3]: 0.0202 µM
Structure (SMILES): Cl.N=C(N)NC(=N)NCCc1ccc(S(N)(=O)=O)cc1
Activity [30]: inactive
Activity [31]: Non-Toxic
